Data published in ChEMBL document CHEMBL1134871, “N-aryl-prolyl-dipeptides as potent antagonists of VLA-4” (Bioorg Med Chem Lett, 2002).

What was measured:
Integrin alpha-4/beta-7 = molecular target: T1, Integrin alpha-4/beta-7 (Homo sapiens, UniProt P13612+P26010); assay: Inhibition of [125I]MAdCAM-Ig binding to human integrin alpha4-beta7 of RPMI-8866 cells; assay type: cell-based
T1 sequence (P13612 whole entry): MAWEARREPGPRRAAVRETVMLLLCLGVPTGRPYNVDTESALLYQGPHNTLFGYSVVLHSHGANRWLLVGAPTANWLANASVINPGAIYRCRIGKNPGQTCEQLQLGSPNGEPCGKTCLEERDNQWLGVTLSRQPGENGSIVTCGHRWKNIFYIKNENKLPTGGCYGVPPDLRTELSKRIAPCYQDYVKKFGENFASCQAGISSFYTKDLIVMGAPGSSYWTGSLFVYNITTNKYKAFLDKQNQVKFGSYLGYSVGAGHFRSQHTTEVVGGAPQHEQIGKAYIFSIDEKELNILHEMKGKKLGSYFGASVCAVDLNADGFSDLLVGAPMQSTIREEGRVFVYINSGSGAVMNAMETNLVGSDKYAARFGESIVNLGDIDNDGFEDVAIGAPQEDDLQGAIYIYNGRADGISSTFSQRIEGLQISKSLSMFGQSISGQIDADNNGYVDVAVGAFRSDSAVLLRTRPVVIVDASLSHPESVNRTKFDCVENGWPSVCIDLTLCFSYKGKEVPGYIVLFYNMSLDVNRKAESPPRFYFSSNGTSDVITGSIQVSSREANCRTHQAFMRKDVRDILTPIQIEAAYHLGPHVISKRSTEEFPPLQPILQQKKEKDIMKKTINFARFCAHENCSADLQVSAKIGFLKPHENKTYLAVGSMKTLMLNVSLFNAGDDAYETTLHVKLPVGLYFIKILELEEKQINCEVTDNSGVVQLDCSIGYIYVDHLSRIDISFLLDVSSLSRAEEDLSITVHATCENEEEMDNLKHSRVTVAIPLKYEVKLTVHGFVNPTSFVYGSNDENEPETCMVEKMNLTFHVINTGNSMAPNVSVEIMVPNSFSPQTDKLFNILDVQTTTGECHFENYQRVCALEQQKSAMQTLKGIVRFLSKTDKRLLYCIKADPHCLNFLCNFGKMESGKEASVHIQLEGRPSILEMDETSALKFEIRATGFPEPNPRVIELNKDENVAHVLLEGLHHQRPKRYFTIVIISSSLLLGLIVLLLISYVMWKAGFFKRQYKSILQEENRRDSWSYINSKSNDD
T1 sequence (P26010 whole entry): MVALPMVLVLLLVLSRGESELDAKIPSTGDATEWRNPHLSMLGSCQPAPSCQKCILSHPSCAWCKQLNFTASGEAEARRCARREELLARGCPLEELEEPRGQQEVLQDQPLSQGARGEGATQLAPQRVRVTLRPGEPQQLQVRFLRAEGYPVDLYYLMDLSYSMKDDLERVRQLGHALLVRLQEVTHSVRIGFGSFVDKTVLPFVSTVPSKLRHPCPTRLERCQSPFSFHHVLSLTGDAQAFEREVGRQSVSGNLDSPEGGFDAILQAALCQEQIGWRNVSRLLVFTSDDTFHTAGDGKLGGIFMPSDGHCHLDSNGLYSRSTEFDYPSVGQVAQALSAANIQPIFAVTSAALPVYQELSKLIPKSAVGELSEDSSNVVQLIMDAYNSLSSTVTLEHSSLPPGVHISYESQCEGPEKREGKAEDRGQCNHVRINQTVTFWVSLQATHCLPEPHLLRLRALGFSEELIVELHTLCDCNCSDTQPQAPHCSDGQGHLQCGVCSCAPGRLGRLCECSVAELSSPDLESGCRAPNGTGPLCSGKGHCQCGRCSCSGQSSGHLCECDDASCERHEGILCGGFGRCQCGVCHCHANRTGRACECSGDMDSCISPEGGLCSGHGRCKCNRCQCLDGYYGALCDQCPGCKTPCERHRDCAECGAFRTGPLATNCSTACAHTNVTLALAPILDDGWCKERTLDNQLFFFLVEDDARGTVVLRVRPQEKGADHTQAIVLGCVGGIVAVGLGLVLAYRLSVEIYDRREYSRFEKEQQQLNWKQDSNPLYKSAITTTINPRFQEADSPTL

Integrin alpha-4/beta-1 = Integrin alpha-4/beta-1 (Homo sapiens, UniProt P05556+P13612); assay: Inhibition of [125I]VCAM-Ig binding to human integrin alpha4-beta1 (VLA-4) of Jurkat cells; assay type: cell-based
In short: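 Filtered, washed, and bound radiolabel counted by scintillation. DMSO wells set 0% inhibition; cell-free wells set 100%. IC50 from ten-point titration by four-parameter fit, run in duplicate.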

[1] = Plasma clearance rate in Sprague-Dawley rats; assay type: ADME, organism-based; conditions: rat, read-out: Clp
In short: (§1)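 Sprague–Dawley rats given 1 mg/kg iv and 2 mg/kg po. Plasma half-life taken over 0–8 h.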

[2] = Plasma half-life was determined in Sprague-Dawley rats after 0-8 hr of administration; assay type: ADME, organism-based; conditions: rat; in short: as §1
[3] = Oral bioavailability in rat (Sprague-Dawley) (dose 1 mg/kg i.v.); assay type: ADME, organism-based; conditions: in vivo, 2 mg/kg; in short: as §1

Chain of Integrin alpha-4/beta-1 (P05556 whole entry, one chain of several): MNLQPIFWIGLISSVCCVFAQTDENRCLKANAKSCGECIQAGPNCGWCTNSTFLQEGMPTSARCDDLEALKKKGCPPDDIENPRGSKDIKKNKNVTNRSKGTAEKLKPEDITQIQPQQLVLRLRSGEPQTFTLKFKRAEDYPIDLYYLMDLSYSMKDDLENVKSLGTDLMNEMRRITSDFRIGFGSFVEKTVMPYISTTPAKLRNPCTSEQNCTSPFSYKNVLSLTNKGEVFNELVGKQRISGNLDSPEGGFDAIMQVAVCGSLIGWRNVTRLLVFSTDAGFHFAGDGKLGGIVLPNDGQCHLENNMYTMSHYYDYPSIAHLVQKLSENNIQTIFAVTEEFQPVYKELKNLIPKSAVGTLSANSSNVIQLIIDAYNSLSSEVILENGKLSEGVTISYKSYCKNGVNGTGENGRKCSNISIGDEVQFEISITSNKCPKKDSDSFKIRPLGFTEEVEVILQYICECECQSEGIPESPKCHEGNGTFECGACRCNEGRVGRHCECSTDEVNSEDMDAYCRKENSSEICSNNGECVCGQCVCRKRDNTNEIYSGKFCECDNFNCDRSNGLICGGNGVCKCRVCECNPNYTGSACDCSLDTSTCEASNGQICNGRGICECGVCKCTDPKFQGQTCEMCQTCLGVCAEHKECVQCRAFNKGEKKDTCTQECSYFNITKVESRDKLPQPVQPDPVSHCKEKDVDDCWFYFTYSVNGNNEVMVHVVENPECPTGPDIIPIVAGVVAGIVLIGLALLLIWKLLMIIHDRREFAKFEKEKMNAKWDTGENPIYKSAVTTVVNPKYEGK

SMILES | IC50 (Integrin alpha-4/beta-7) [nM] | IC50 (Integrin alpha-4/beta-1) [nM] | clearance [1] [mL/min/kg] | half-life [2] [min] | bioavailability [3] [%]
COc1cccc(OC)c1-c1ccc(C[C@H](NC(=O)[C@@H]2CCCN2c2cncnc2)C(=O)O)cc1 | 18.8 | 0.73 | – | – | –
COc1cccc(N2CCC[C@H]2C(=O)N[C@@H](Cc2ccc(-c3c(OC)cccc3OC)cc2)C(=O)O)c1 | 5.8 | 0.41 | 64 | 42 | 3
COc1cccc(OC)c1-c1ccc(C[C@H](NC(=O)[C@@H]2CCCN2c2cc([N+](=O)[O-])cc([N+](=O)[O-])n2)C(=O)O)cc1 | 17 | 0.38 | – | – | –
COc1cccc(OC)c1-c1ccc(CC(NC(=O)C2(c3ccccc3)CCCC2)C(=O)O)cc1 (stereo unspecified) | 110 | 3.2 | 22 | – | 55
COc1cccc(OC)c1-c1ccc(C[C@H](NC(=O)[C@@H]2CCCN2c2cncc3ccccc23)C(=O)O)cc1 | 45 | 1.1 | – | – | –
COc1cccc(OC)c1-c1ccc(C[C@H](NC(=O)[C@@H]2CCCN2c2ccc([N+](=O)[O-])cc2)C(=O)O)cc1 | 17.1 | 1.1 | > 100 | 84 | < 1
COc1cccc(OC)c1-c1ccc(C[C@H](NC(=O)[C@@H]2CCCN2c2ccccc2C#N)C(=O)O)cc1 | 3.5 | 0.37 | 69 | 18 | < 1
COc1cccc(OC)c1-c1ccc(C[C@H](NC(=O)[C@@H]2CCCN2c2cccnc2)C(=O)O)cc1 | 5.5 | 0.34 | 43 | 12 | < 1
COc1cccc(OC)c1-c1ccc(C[C@H](NC(=O)[C@@H]2CCCN2c2cnccn2)C(=O)O)cc1 | 8.9 | 0.17 | – | – | –

Results, then the compound that gave them:

IC50 (Integrin alpha-4/beta-7) [nM] | IC50 (Integrin alpha-4/beta-1) [nM] | clearance [1] [mL/min/kg] | half-life [2] [min] | bioavailability [3] [%] | SMILES
18 | 1.9 | 29 | 18 | 2 | COc1cccc(OC)c1-c1ccc(C[C@H](NC(=O)[C@@H]2CCCN2c2ccccn2)C(=O)O)cc1
21 | 0.61 | 78 | 36 | 14 | COc1cccc(OC)c1-c1ccc(C[C@H](NC(=O)[C@@H]2CCCN2c2ccccc2)C(=O)O)cc1
5 | 0.11 | 122 | – | 22 | COc1cccc(OC)c1-c1ccc(CC(NC(=O)C2(S(=O)(=O)c3ccccc3)CCCC2)C(=O)O)cc1 (stereo unspecified)
2.5 | 0.05 | 127 | 36 | 2 | COc1cccc(OC)c1-c1ccc(CC(NC(=O)C2CCCN2S(=O)(=O)c2ccccc2)C(=O)O)cc1 (stereo unspecified)
